Measured values published in PMC2215654 (The Journal of General Physiology, 1984).
Where two headings read alike, the source gives them in different places. Each block holds one compound with its values, some of them ahead of it.

Legend:
[1] = system: red cells (valinomycin-induced Rb+ exchange); experiment: 86Rb exchange with valinomycin, 0C; format: cell-based, human
In short: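 Human red cells washed in 150 mM NaCl, 2 mM KCl, 20 mM HEPES pH 7.4, then loaded 17 h at 37°C (50% hematocrit) with ~5 uCi/ml 86Rb in 5 mM adenosine/chloramphenicol buffer. Efflux ran at 0°C, 0.1% hematocrit, in 48 mM NaCl/112 mM KCl/5 mM HEPES pH 7.2 with 1.33% ethanol. Valinomycin was added last, with or without 10 uM DIDS. Timed samples were centrifuged to give the efflux rate constant.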

[2] = system: red cells (net chloride permeability); experiment: Net KCl flux with valinomycin into low chloride medium, 0C; format: cell-based, human
In short: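 Nystatin-treated high-Cl cells were washed in 150K, then 10K-Hi. Net K+ efflux was measured at 0°C, 0.1% hematocrit, in 10K-Hi with 1.33% ethanol, started by adding graded valinomycin, with or without 10 uM DIDS. K+ was read by flame photometry and taken as net KCl efflux. PK/PCl came from Goldman-equation fits, with PK linear in valinomycin and PK = 0.5 PRb.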

[3] = target: T1, human erythrocyte anion exchange protein (band 3) (Homo sapiens, UniProt P02730); experiment: H2DIDS inhibition of chloride exchange in resealed ghosts with Cli < Clo, 0C; format: cell-based
T1 sequence (P02730 1-911): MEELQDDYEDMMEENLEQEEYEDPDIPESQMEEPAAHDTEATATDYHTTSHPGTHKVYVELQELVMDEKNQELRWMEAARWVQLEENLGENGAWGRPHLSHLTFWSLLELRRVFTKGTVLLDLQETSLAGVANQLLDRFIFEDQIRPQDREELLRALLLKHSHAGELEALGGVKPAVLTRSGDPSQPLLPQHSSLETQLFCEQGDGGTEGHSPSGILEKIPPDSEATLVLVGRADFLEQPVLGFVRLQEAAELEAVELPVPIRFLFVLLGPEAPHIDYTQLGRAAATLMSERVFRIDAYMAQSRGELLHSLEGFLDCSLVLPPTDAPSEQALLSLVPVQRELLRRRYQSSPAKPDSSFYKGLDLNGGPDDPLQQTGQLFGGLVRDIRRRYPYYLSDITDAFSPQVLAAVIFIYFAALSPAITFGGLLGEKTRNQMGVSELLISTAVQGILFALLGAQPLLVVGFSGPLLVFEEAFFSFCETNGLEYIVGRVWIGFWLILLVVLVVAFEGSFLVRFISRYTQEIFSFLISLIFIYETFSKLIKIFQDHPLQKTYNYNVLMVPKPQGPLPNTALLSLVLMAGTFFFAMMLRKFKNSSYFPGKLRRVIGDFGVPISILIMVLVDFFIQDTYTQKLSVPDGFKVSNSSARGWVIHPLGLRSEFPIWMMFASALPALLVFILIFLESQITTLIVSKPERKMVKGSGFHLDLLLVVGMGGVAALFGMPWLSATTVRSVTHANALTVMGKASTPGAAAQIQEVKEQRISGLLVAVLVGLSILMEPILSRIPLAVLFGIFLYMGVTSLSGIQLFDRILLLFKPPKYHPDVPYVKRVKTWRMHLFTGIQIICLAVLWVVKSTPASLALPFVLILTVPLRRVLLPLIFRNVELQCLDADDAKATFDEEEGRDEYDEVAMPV
In short: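 Washed cells were lysed at 0°C in 3.5 mM acetic acid, 4 mM MgSO4, 1 mM EGTA. Tris/KCl/sodium citrate was added for 10 or 60 mM internal Cl; after 10 min at 0°C, ghosts were resealed 45 min at 37°C. They were washed in 60 mM NaCl, 60 mM Na citrate, 5 mM HEPES, 5 mM glucose, MgSO4, pH 7.2. 36Cl efflux with graded H2DIDS was measured at 0°C; ID50 came from Dixon-plot x-intercepts.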

[4] = target: T1, human erythrocyte anion exchange protein (band 3); format: cell-based; conditions: Table III mean
In short: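 Washed cells in 60K-Hi (pH 7.2) were pretreated 45 min at 37°C, 10% hematocrit, with 2.5 uM (low pH) or 5 uM (high pH) H2DIDS. They were albumin-washed, nystatin-treated (75 ug/ml, 10 min each in 60K-Hi then 60K-Lo, 0°C) and washed into 60K-Lo at pH 7.2 or 9.0. 36Cl efflux with graded H2DIDS and Cl ratios were measured at 0°C in those media. ID50 came from Dixon-plot x-intercepts.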

SMILES: O=S(=O)(O)c1cc(N=C=S)ccc1C=Cc1ccc(N=C=S)cc1S(=O)(=O)O [DIDS, 4,4'-diisothiocyano-stilbene-2,2'-disulfonic acid]
effect on Rb+ exchange ([1]; DIDS 10 uM, valinomycin-induced Rb+ exchange): no significant effect
PRb ([1]; Fig. 7, 10 uM valinomycin with 10 uM DIDS present): 0.09216 mmol/kg Hb - min - mM
plateau net KCl efflux ([2]; in the presence of 10 uM DIDS, high valinomycin concentrations): greatly reduced

ID50* (no chloride gradient), mean ([3]; Table II mean, extracellular Cl 60 mM, intracellular Cl ~60 mM, 0C): 0.15 AM
ID50 (with chloride gradient Clo > Cli), mean ([3]; Table II mean, intracellular Cl averaged 27.8 mM, mean Clo/Cli 2.35, 0C): 0.21 AM
ID50/ID50*, mean ([3]; Table II mean, mean Clo/Cli 2.35): 1.41
increase in ID50 caused by high pH ([3]; pH 9.0 versus pH 7.2, chloride ratio nearly invariant with pH): 30%
ID50* (no chloride gradient), mean ([4]; extracellular Cl 60 mM, intracellular Cl ~60 mM, 0C): 0.24 AM
ID50 (chloride gradient induced by increasing pH), mean ([4]; intracellular Cl averaged 14.4 mM, mean Clo/Cli 4.66, 0C): 0.47 AM
ID50/ID50*, mean ([4]; mean Clo/Cli 4.66): 2.00
SMILES: O=S(=O)(O)c1cc(N=C=S)ccc1CCc1ccc(N=C=S)cc1S(=O)(=O)O [H2DIDS, 4,4'-diisothiocyano-1,2-diphenylethane-2,2'-disulfonic acid]

SMILES: CC(C)[C@@H]1NC(=O)[C@H](C)OC(=O)[C@@H](C(C)C)NC(=O)[C@@H](C(C)C)OC(=O)[C@H](C(C)C)NC(=O)[C@H](C)OC(=O)[C@@H](C(C)C)NC(=O)[C@@H](C(C)C)OC(=O)[C@H](C(C)C)NC(=O)[C@H](C)OC(=O)[C@@H](C(C)C)NC(=O)[C@@H](C(C)C)OC1=O [valinomycin]
PRb ([1]; Fig. 7, control cells, 10 uM valinomycin): 0.09134 mmol/kg Hb - min - mM
PK/PCl ratio ([2]; 10 uM valinomycin, 10K-Hi medium, assuming PK = 0.5 PRb): 33
PK/PCl ratio ([2]; valinomycin, other experiments, medium with 150 mM NaCl and 10 mM KCl): > 20
